Active and inactive are the calls of the source. The rule behind the calls is not given here.
Experiments:
[1] = target: T1, Polyunsaturated fatty acid 5-lipoxygenase (Homo sapiens, UniProt P09917); assay: Inhibition of human recombinant 5-LO expressed in Escherichia coli MV1190 using arachidonic acid as substrate preincubated for 10 mins followed by substrate addition measured after 10 mins by RP-HPLC analysis
T1 sequence (P09917 whole entry): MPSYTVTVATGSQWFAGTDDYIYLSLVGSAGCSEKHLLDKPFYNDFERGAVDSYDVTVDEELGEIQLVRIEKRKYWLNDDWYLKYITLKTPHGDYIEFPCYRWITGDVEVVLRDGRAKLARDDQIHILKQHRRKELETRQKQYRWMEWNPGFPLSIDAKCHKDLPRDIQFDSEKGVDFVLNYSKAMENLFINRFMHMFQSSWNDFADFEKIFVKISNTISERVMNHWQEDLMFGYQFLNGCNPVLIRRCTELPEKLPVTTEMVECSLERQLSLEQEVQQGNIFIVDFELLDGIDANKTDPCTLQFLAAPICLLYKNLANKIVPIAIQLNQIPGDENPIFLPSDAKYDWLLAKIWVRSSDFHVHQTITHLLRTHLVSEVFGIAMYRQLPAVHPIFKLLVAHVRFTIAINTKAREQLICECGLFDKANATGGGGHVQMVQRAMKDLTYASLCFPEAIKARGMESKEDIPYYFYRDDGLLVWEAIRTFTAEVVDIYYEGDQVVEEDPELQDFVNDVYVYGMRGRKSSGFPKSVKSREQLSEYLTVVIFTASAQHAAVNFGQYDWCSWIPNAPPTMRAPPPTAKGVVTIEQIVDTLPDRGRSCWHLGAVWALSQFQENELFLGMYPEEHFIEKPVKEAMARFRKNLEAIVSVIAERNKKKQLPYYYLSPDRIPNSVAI
Procedure, shortened: (§1)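 Human 5-LO expressed in E. coli MV1190, partially purified on ATP-agarose, diluted in PBS with 1 mM EDTA and 1 mM ATP. Held 10 min at 4 °C with compound, warmed 30 s to 37 °C, started with 2 mM CaCl2 plus 20 μM AA. Run 10 min at 37 °C, stopped with methanol. LTB4 trans-isomers and 5-H(p)ETE measured by RP-HPLC. IC50 from 4–5 concentrations; n = 3–4.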

[2] = target: T1, Polyunsaturated fatty acid 5-lipoxygenase; assay: Inhibition of 5-LO in human peripheral blood neutrophils using arachidonic acid as substrate preincubated for 15 mins followed by substrate addition measured after 10 mins in presence of Ca2+ ionophore A23187 by RP-HPLC analysis
Prostaglandin E synthase = target: T2, Prostaglandin E synthase (Homo sapiens, UniProt O14684); assay: Inhibition of human A549 cell microsomal membrane-derived mPGES-1 assessed as reduction in conversion of PGH2 to PGE2 preincubated for 15 mins followed by PGH2 addition measured after 1 min by RP-HPLC analysis; format: cell-based
T2 sequence (O14684 whole entry): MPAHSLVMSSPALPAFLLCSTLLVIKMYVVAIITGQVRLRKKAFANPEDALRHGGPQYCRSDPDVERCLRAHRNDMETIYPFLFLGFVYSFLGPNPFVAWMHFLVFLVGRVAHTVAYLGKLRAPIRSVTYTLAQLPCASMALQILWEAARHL

Neutrophil = assay: Cytotoxicity against human neutrophils assessed as reduction in cell viability up to 10 uM up to 30 mins by light microscopic and trypan blue exclusion assay; format: cell-based; conditions: 0.5 h
Procedure, shortened: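 Isolated human blood neutrophils (dextran sedimentation, Nycoprep, hypotonic lysis) in PBS pH 7.4 with 1 mg/mL glucose and 1 mM CaCl2. Compounds tested up to 10 μM for 30 min. Viability scored by light microscopy with trypan blue exclusion.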

[3] = target: T3, Polyunsaturated fatty acid 5-lipoxygenase (Homo sapiens) (UniProt P09917); assay: Inhibition of human recombinant 5-LO expressed in Escherichia coli MV1190 assessed as residual activity at 10 uM using arachidonic acid as substrate preincubated for 10 mins followed by substrate addition measured after 10 mins by RP-HPLC analysis relative to control; procedure, shortened: as §1
T3 sequence (whole entry): T1 sequence (P09917 whole entry)

Mus musculus [4] = assay: Anti inflammatory activity in CD-1 mouse assessed as reduction in zymosan-induced LTC4 by measuring LTC4 level in peritoneal exudates at 10 mg/kg, ip preincubated for 30 mins followed by zymosan addition measured after 30 mins by enzyme immunoassay (reference value: 92.2 +/- 12.8 ng/ml); format: functional
Mus musculus [5] = assay: Anti inflammatory activity in CD-1 mouse assessed as reduction in zymosan-induced PGE2 by measuring PGE2 level in peritoneal exudates at 5 mg/kg, ip preincubated for 30 mins followed by zymosan addition measured after 30 mins by enzyme immunoassay (reference value: 10.5 +/- 1.34 ng/ml); format: functional
Mus musculus [6] = assay: (§2) Anti inflammatory in CD-1 mouse assessed as reduction in zymosan-induced inflammatory cell infiltration by measuring inflammatory cell level in peritoneal exudates at 5 mg/kg, ip preincubated for 30 mins followed by zymosan addition measured after 4 hrs […] (reference value: 7.3 +/- 0.72 10^6); format: functional
[7] = target: T3, Polyunsaturated fatty acid 5-lipoxygenase (Homo sapiens); assay: Competitive inhibition of human recombinant 5-LO expressed in Escherichia coli MV1190 using different concentration of arachidonic acid as substrate preincubated for 15 mins followed by substrate addition measured after 10 mins by RP-HPLC analysis; conditions: in the assay text read “preincubated for 10 mins” for “preincubated for 15 mins”
Procedure, shortened: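 Semipurified recombinant human 5-LO assayed in the cell-free format with CaCl2 and varying AA concentrations, products measured by RP-HPLC. Representative experiment of three independent runs.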

Mus musculus [8] = assay: Anti inflammatory activity in CD-1 mouse assessed as reduction in zymosan-induced PGE2 by measuring PGE2 level in peritoneal exudates at 10 mg/kg, ip preincubated for 30 mins followed by zymosan addition measured after 30 mins by enzyme immunoassay (reference value: 10.5 +/- 1.34 ng/ml); format: functional
Mus musculus [9] = assay: as §2, with “10” for “5”; format: functional
Mus musculus [10] = assay: Anti inflammatory activity in CD-1 mouse assessed as reduction in zymosan-induced LTC4 level in peritoneal exudates at 10 mg/kg, ip preincubated for 30 mins followed by zymosan addition measured after 30 mins by enzyme immunoassay relative to control; format: functional; parameters: scale not given: the % may be the effect or the level left
Mus musculus [11] = assay: Anti inflammatory in CD-1 mouse assessed as reduction in zymosan-induced inflammatory cell infiltration level in peritoneal exudates at 10 mg/kg, ip preincubated for 30 mins followed by zymosan addition measured after 4 hr relative to control; format: functional; parameters: scale not given: the % may be the effect or the level left
[12] = target: T3, Polyunsaturated fatty acid 5-lipoxygenase (Homo sapiens); assay: Reversible inhibition of human recombinant 5-LO expressed in Escherichia coli MV1190 using arachidonic acid as substrate preincubated for 15 mins followed by 10 fold dilution measured after 10 mins by RP-HPLC analysis
Procedure, shortened: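 Semipurified recombinant human 5-LO in the cell-free assay (2 mM CaCl2, 20 μM AA, 10 min at 37 °C, RP-HPLC read-out). Reversibility tested by wash-out using 10-fold dilution. Means ± SEM, n = 3–4.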

IC50 [1] [µM]	IC50 [2] [µM]	IC50 (Prostaglandin E synthase) [µM]	Activity [3] [%]	Compound	Activity (Neutrophil)	further results
> 10	> 10	> 10	> 50	CC(=O)c1c(O)c(CC=C(C)C)c(O)c(C(CC(C)C)c2c(O)c(CC=C(C)C)c(O)c(C(C)=O)c2O)c1O	Non-Toxic	–
7.3	5.3	2.7	< 50	COc1c(CC=C(C)C)c(O)c(C(CC(C)C)c2c(O)c3c(c(C(C)=O)c2O)OC(C)(C)C(O)C3)c(O)c1C(C)=O (configuration not stated)	Non-Toxic	–
5.3	7.3	1.3	< 50	COc1c(CC=C(C)C)c(O)c(C(CC(C)C)c2c(O)c(C(C)=O)c(O)c3c2OC(C(C)(C)O)C3)c(O)c1C(C)=O (configuration not stated) [ACROFOLIONE A]	Non-Toxic	–
6	> 10	4.2	< 50	COc1c(CC=C(C)C)c(O)c(C(CC(C)C)c2c(O)c3c(c(C(C)=O)c2O)OC(C)(C)C=C3)c(O)c1C(C)=O (configuration not stated)	Non-Toxic	–
2.4	> 10	1.2	< 50	CC(=O)c1c(O)c(C(CC(C)C)c2c(O)c3c(c(C(C)=O)c2O)OC(C)(C)C=C3)c(O)c2c1OC(C)(C)C=C2	Non-Toxic	–
1	1.4	3.5	< 50	CC(=O)c1c(O)cc(O)c(C/C=C(\C)CCC=C(C)C)c1O	Non-Toxic	Activity (Mus musculus [4]): 57.3 ng/mL; inhibition [7]: inactive; Activity (Mus musculus [8]): 11.3 ng/mL; Activity (Mus musculus [9]): 5 ×10⁶ No_unit; Activity (Mus musculus [10]): 38%; Activity (Mus musculus [11]): 32%; inhibition [12]: Active
> 10	5	> 10	< 50	C=C(C)C1Cc2c(O)c(C(CC(C)C)c3c(O)c4c(c(C(C)=O)c3O)OC(C(=C)C)C4)c(O)c(C(C)=O)c2O1 (configuration not stated)	Non-Toxic	–
–	–	> 10	–	CC(=O)c1c(O)cc(O)c(CC=C(C)C)c1O	Non-Toxic	–

Continued, molecule first:

Compound	IC50 [1] [µM]	IC50 [2] [µM]	IC50 (Prostaglandin E synthase) [µM]	Activity [3] [%]	Activity (Neutrophil)	further results
CC(c1cc2ccccc2s1)N(O)C(N)=O (configuration not stated) [ZILEUTON]	–	–	–	–	–	Activity (Mus musculus [4]): 65 ng/mL
C=C(C)[C@@H](O)Cc1c(O)c(C(C)=O)c(O)c(C(CC(C)C)c2c(O)c(CC=C(C)C)c(OC)c(C(C)=O)c2O)c1O (some centres not stated)	2.5	6.3	1.1	< 50	Non-Toxic	–
COc1ccc2c(c1)c(CC(=O)O)c(C)n2C(=O)c1ccc(Cl)cc1 [INDOMETHACIN]	–	–	–	–	–	Activity (Mus musculus [5]): 3.52 ng/mL; Activity (Mus musculus [6]): 2.08 ×10⁶ No_unit
COc1c(CC=C(C)C)c(O)c(C(CC(C)C)c2c(O)c(C(C)=O)c(O)c3c2OC(C)(C)C(O)C3)c(O)c1C(C)=O (configuration not stated)	2	5	1.9	< 50	Non-Toxic	–
COc1c(CC=C(C)C)c(O)c(C(CC(C)C)c2c(O)c(CC=C(C)C)c(O)c(C(C)=O)c2O)c(O)c1C(C)=O (configuration not stated)	2.7	2.3	1.1	< 50	Non-Toxic	–
COc1c(CC=C(C)C)c(O)c(C(CC(C)C)c2c(O)c3c(c(C(C)=O)c2O)OC(C(C)(C)O)C3)c(O)c1C(C)=O (configuration not stated)	> 10	4.5	1.1	< 50	Non-Toxic	–
CC(=O)c1c(O)cc(O)c(C(CC(C)C)c2c(O)cc(O)c(C(C)=O)c2O)c1O	1.7	6.3	1	< 50	Non-Toxic	–
CC(=O)c1c(O)c(C/C=C(/C)CCC=C(C)C)c(O)c(C(CC(C)C)c2c(O)c(C/C=C(\C)CCC=C(C)C)c(O)c(C(C)=O)c2O)c1O (configuration not stated)	3.6	> 10	5.34	< 50	Non-Toxic	–

Reference: ChEMBL document CHEMBL4052610, “Evaluation of Dual 5-Lipoxygenase/Microsomal Prostaglandin E2 Synthase-1 Inhibitory Effect of Natural and Synthetic Acronychia-Type Isoprenylated Acetophenones” (J Nat Prod, 2017)
